Laboratory results published in ChEMBL document CHEMBL4513216, “Probing the Open Global Health Chemical Diversity Library for Multistage-Active Starting Points for Next-Generation Antimalarials” (ACS Infect Dis, 2020).

Assay: Toxicity liver stage against HepG2, at 10uM
Assay type: cell-based
Design: test concentration 10 uM, cell line HepG2-A16-CD81EGFP
Conditions: human, HepG2-A16-CD81EGFP cells; read-out: INHIBITION
In short: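 Uninfected HepG2-A16-CD81EGFP cells, 3 × 10^3 per well, 1536-well, plated on prespotted compound at 10 μM final, parasite-free screening media added to match infected plates; puromycin 10 μM positive, DMSO 0.5% negative; run in parallel with 48 h PbLuc assay at 37 °C, 5% CO2; viability by CellTiter-Glo luminescence, normalized to controls.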

| SMILES | cytotoxicity at 10 µM [%] |
| --- | --- |
| CC1(C2CCN(CCCC(=O)O)CC2)CN(Cc2ccccc2)C(=O)O1 (stereo not given) | -21.9 |
| COCCNC(=O)NCC(C)c1ccccc1OC (stereo not given) | 0.284 |
| O=C(Nc1nnn[nH]1)c1cc(-c2ccc(Br)s2)n[nH]1 | -2.71 |
| O=C1CO[C@H]2CN(S(=O)(=O)c3ccccc3)C[C@H]2N1Cc1ccccc1 | -1.69 |
| CC(=O)N(C)C(c1cccc(F)c1)c1ccccn1 (stereo not given) | -1.63 |
| CCC[C@@H]1CN(Cc2cc3c(cc2OC)OCO3)C[C@H]1C(=O)O | -2.7 |
| COc1cc(C(C)=O)ccc1SCC(=O)Nc1cccc(C)n1 | 15.1 |
| CCc1c(C)sc2ncnc(N3CCN(C4CCOCC4)CC3)c12 | 8.48 |
| COCC(=O)N1CCC2(CC1)CC(COC)N(Cc1ccccn1)C2 (stereo not given) | -101 |
| CCc1nnc2n1CCN(C(=O)c1cc3ccc(C)cc3[nH]1)C2 | -4.87 |
| COc1ccccc1C(=O)Nc1ccc([C@@H](O)[C@H]2COCC(=O)N2)cc1 | 1.17 |
| Cc1ccc(NC(=O)N2CCCN(C(N)=O)CC2)s1 | -6.58 |
| CCN1CC2(CCN(C(=O)C3CSC(C)(C)C(=O)N3)CC2)CC1=O (stereo not given) | 1.72 |
| Cc1sc2nc(CCN)nc(N3CCN(S(C)(=O)=O)CC3)c2c1C | -32 |
| Cc1nc(Cn2cc(I)cc(C)c2=O)oc1C | 0.939 |
| COc1ccc2[nH]cc(C3CCN(CCC(N)=O)CC3)c2c1 | -1.22 |
| CC(=O)N1CCC2(CCN(CC3CCOC3)C2)CC1 (stereo not given) | -95 |
| CCc1nnc2n1CCN(C(=O)c1cc3c(F)cccc3[nH]1)C2 | 6.41 |
| Cc1cnc(N2CC(C(=O)N3CCOCC3)C3(CCOCC3)C2)nc1 (stereo not given) | 4.47 |
| CCn1cc(CN2CCCN(C(=O)CCn3cc(C)cn3)CC2)cn1 | -2.11 |
| CCOCCN1CCN(CCCS(C)(=O)=O)CC1C (stereo not given) | -4.14 |
| Cc1noc(C2CCN(C(=O)c3ccc(NC4CC4)nc3)CC2)n1 | -7.1 |

| SMILES | cytotoxicity at 10 µM [%] |
| --- | --- |
| Cc1ccc(-c2nnc(CN3CCc4cnc(C)nc4C3)o2)cc1 | -6.95 |
| Cc1noc([C@@H](C)NCc2cccc(Cl)c2)c1C(=O)O | -0.802 |
| COc1nc(C)c(C(=O)N(C)Cc2nc(-c3ccccn3)no2)s1 | -8.44 |
| CCn1cc(NC(=O)NCC(O)c2ccccc2)cn1 (stereo not given) | -1.14 |
| c1cnc(N2CCC3(CN(CC4CCOC4)C3)C2)nc1 (stereo not given) | -5.77 |
| Cc1cccc(NC(=O)CCNCc2c(C)nn(C)c2N(C)C)n1 | 7.82 |
| Cc1ccccc1CC(C)NC(=O)Nc1cnn(CC(N)=O)c1 (stereo not given) | -11.5 |
| COc1ccc(CN2C[C@@H]3CN(C(=O)c4ccsc4)C[C@@H]3C2=O)cc1 | -3.7 |
| CNS(=O)(=O)c1ccc(CNC(=O)C2CCCN(C)C2)cc1 (stereo not given) | -10.5 |
| CCN(Cc1cnc(NCc2ccccc2)nc1)C1CCS(=O)(=O)C1 (stereo not given) | -15.3 |
| CCc1nnc2n1CCN(Cc1csc(-c3ccccc3)n1)C2 | -6.29 |
| Cc1noc(C)c1CN1CC2(CCN(C(=O)c3c[nH]cn3)C2)CC1=O (stereo not given) | -5.23 |
| O=C(NCCc1nnc[nH]1)Nc1cccc(SC(F)F)c1 | -42.4 |
| COc1c(CNCCNC(=O)c2cccc(C)c2)c(C)nn1C | -6.64 |
| Cn1ccnc1CCNS(=O)(=O)Cc1cccc(C#N)c1 | 0.867 |
| CC(=O)c1cccc(NC(=O)Cn2cnc(-c3cccs3)cc2=O)c1 | -4.44 |
| CCN(CC)C(CNC(=O)CCc1nc(C(C)C)no1)c1ccco1 (stereo not given) | 5.91 |
| CCn1c(CN(C)C)nnc1C1CCN(Cc2ccncc2)CC1 | 8.18 |
| CS(=O)(=O)CCOCCNc1ccc(Br)cn1 | -4.71 |
| Cc1ccc(-c2nc(CN3CCn4c(nnc4C4CC4)C3)co2)cc1 | 5.17 |
| CN(C)C[C@@H]1CN(C(=O)Cc2cccc(O)c2)C[C@@H]1CO | 1.92 |
| Cc1nnc(C2Cc3ccccc3CN2Cc2ncc(Cl)n2C)o1 (stereo not given) | 8.72 |

| SMILES | cytotoxicity at 10 µM [%] |
| --- | --- |
| O=C(CCn1cncn1)N1C[C@@H]2CC[C@H]1CN(Cc1ccncc1)C2 | 9.53 |
| Cc1cc(C)nc(Nc2cc(C)nc(C3CCN(C(C)C)C3)n2)n1 (stereo not given) | 3.06 |
| Cc1ccc(C2CSCCN2C(=O)c2ccsc2)o1 (stereo not given) | 1.68 |
| CCCS(=O)(=O)N1CCN(c2cc(-n3cnc(C)c3C)ncn2)CC1 | 5.54 |
| CCN(C)CC1CCN(C(=O)NCCC2Cc3ccccc3C2)C1 (stereo not given) | 0.458 |
| CC1CCN(C(=O)CN(Cc2ccco2)C2CC2)CC1 | -4.74 |
| Cn1cc(N2CC3(CCN(Cc4ccccc4)CC3)OCC2=O)cn1 | 5.25 |
| CC(C)NC(=O)[C@H]1CCS(=O)(=O)[C@@H]2CN(c3ncccn3)C[C@H]12 | -123 |
| COc1ccccc1OC1CCN(C(=O)CCCN2CCOCC2)CC1 | -177 |
| CCOc1cc(C(=O)N2CCCC(c3noc(C)n3)C2)ccc1OC (stereo not given) | -3.33 |
| Cc1cnc(C(=O)N2C[C@H](N3CCOCC3)[C@@H]3OCCC[C@@H]32)cn1 | -107 |
| CN(C)CCN1CC(C(=O)N(C)Cc2cc3cc(F)ccc3[nH]2)CC1=O (stereo not given) | -1.03 |
| CC(C)C(NC(=O)Cc1ccccc1)C(=O)NCc1ccc(O)nc1 (stereo not given) | 0.833 |
| Cn1c(=O)n(C)c2cc(C3SCC(=O)Nc4ccsc43)ccc21 (stereo not given) | 4.49 |
| COC(=O)CNC(=O)N1CCC2(CC1)CC(c1ccccc1)CN(C)C2 (stereo not given) | 0.761 |
| CCCc1cc(N2CCCC2Cn2cc(C)cn2)n2ncnc2n1 (stereo not given) | 3.04 |
| CC(C)NCC1(COc2ccccc2)C[C@@H](O)[C@@H](O)C1 (stereo not given in full) | 0.67 |
| Cc1cnn(CC(C)NCc2ccc(OCc3noc(C)n3)cc2)c1 (stereo not given) | 1.16 |
| Cn1ccc(C(=O)N2CCC3(CC2)CC(Nc2cnccn2)CO3)n1 (stereo not given) | 4.35 |
| COc1ncc(C2(O)CCN(Cc3ccccc3O)CC2)c(OC)n1 | 2.33 |
| Cc1nc(CSCCC(=O)NCc2ccncc2)cs1 | -15.6 |
| Cc1cccc(NC(=O)c2sc(C)nc2C)n1 | 5.52 |

| SMILES | cytotoxicity at 10 µM [%] |
| --- | --- |
| Cc1ccccc1-n1c(O)cc(C)c(C#N)c1=O | -1.54 |
| Cc1ncc2c(n1)CCCC2NC(=O)c1ccccc1Cn1cncn1 (stereo not given) | -24.4 |
| COCc1c(C(=O)N2CCCC(C(=O)c3nccn3C)C2)noc1C (stereo not given) | 15.8 |
| CC1CCCN(C(=O)CNC(=O)c2ccoc2)C1 (stereo not given) | -0.775 |
| COc1ccc(OC)c(C2CC(=O)Nc3nc(N4CCOCC4)sc32)c1 (stereo not given) | 14.3 |
| CC(=O)NC(C(=O)N1CCn2cncc2C1)C(C)C (stereo not given) | -14.7 |
| O=C(NC1CC1)c1cn(C2CCN(c3cc(C4CC4)ncn3)CC2)nn1 | 27.8 |
| Cc1cccc(C)c1CCNC(=O)N1CCCC2(C1)OCCO2 | -3.47 |
| Cc1ccccc1-n1cc(-c2ccnc(N3CCCC(O)C3)n2)cn1 (stereo not given) | 6.48 |
| Cc1nc(NC(=O)c2c3c(nn2C2CCS(=O)(=O)C2)CCC3)sc1C (stereo not given) | -4.57 |
| O=C(CN1CCN(c2ncnc3c2CCNCC3)CC1)N1CCCCC1 | 6.63 |
| CCN(CC)C(=O)[C@@H]1C[C@H](NC(=O)c2cccn2C(C)C)CN1C | 7.57 |
| CC(C)(C)NC(=O)CNc1ccc(C#N)c(C(F)(F)F)c1 | -1.28 |
| Cc1ccsc1CCNC(=O)CCC(=O)NC1CCCC1 | -2.98 |
| COC(=O)N1CCCCC1C(=O)N1CCN(c2ncccc2C)CC1 (stereo not given) | 3.37 |
| N#Cc1ccc(F)c(CN(CC(=O)N2CCCC2)CC2CCCO2)c1 (stereo not given) | -7.06 |
| Cc1cc(C)n(CCCC(=O)N2CCc3ncc(Cl)cc3C2)n1 | -25.3 |
| NC(=O)CN1CCCN(C(=O)Cc2ccc3ccccc3c2)CC1 | 7.82 |
| CCN(CC)S(=O)(=O)N1CCCC1CC(=O)c1cccs1 (stereo not given) | 3.62 |
| CCCc1cc(=O)n(CC(=O)NC(C)C)c(-n2nc(C)cc2C)n1 | 2.74 |
| CCN(CC)C(=O)Cn1cc(C(=O)NCCc2nc(C)c(C)s2)nn1 | 2.22 |
| CCN1CC(C(=O)NC(C)(C)CNC(=O)OC(C)(C)C)CC1=O (stereo not given) | 7.79 |

| SMILES | cytotoxicity at 10 µM [%] |
| --- | --- |
| COc1ccc(F)c(F)c1CN1CC(=O)N(c2ccccc2C)CC1C (stereo not given) | -0.121 |
| CCS(=O)(=O)c1ccc(N2CCC(NC(=O)c3ccccn3)CC2)cc1 | 10.8 |
| Cc1nc(C)c(S(=O)(=O)NC(=O)c2ccoc2)s1 | -6.91 |
| O=S(=O)(NC1=NCN(CCc2cccs2)CN1)c1ccc(Cl)cc1 | -2.03 |
| Cn1ccnc1CN1CCN(Cc2ccccc2C#N)CC1 | -3.83 |
| O=C1CCNc2cc3c(cc2CN1Cc1ccco1)OCO3 | 6.36 |
| Cc1ccc2oc(=O)n(CCC(=O)N3CCCC4(CNC(=O)O4)C3)c2c1 (stereo not given) | -6 |
| Cn1cc(C2CCCN2C(=O)Cn2ccc3ccc(Cl)cc32)cn1 (stereo not given) | 8.81 |
| Cn1cc(Cl)c(C(=O)N2CCc3nc4sccc4c(=O)n3CC2)n1 | -3.04 |
| O=C(C1CCOCC1)N1CC[C@H](O)[C@@H]1Cc1cccnc1 | -104 |
| COc1ccc(F)c(-c2ncccc2C(=O)N2C[C@@H]3CC[C@H]2C3)c1 | -6.12 |
| Cc1nc(N2CCC(O)(c3ccc(F)cc3)CC2)c2c(C)nn(C)c2n1 | -0.503 |
| CCN(CC)C(CNC(=O)c1ccc(S(C)(=O)=O)cc1)c1ccco1 (stereo not given) | -0.00646 |
| COCc1nc2cc(NCc3ccc(C)o3)ccc2o1 | -9.41 |
| COCCN1CCC2(CCN(Cc3nccs3)CC2)C1=O | -4.36 |
| CN(C)C(=O)c1cccnc1-c1ccc2c(c1)OCO2 | 1.58 |
| COc1ccc(CNCC2CC2)cc1F | -22 |
| CSc1ccc(NC(=O)NCC2CCCO2)cc1F (stereo not given) | -7.81 |
| CC(C)c1cc(C(=O)N2CCN(CC3CC3)[C@@H]3CS(=O)(=O)C[C@@H]32)no1 | -2.19 |
| Fc1ccc(-c2cnc(C3CCCN3)cn2)cc1 (stereo not given) | -2.79 |
| CC(=O)NS(=O)(=O)c1ccc2c(c1)N(C)CCC2 | -0.89 |
| COc1cccc(-n2nnc(C(=O)N3CCCCCC3)c2C)c1 | -9.71 |
